Hits are enriched below; roughly 6.4% of the tested compounds scored in any of these assays.
EBV gp42 inh: inhibitors of Epstein-Barr virus glycoprotein 42 | inhibition, % (tested at 21.74 µM) | Q1HVG2 | hit rate 0.42% among 220,000 | Fluorescence polarization binding assay, mP read-out | AID 1085; in the data active = inhibition above about 50%
Target sequence (Q1HVG2 whole entry, looked up): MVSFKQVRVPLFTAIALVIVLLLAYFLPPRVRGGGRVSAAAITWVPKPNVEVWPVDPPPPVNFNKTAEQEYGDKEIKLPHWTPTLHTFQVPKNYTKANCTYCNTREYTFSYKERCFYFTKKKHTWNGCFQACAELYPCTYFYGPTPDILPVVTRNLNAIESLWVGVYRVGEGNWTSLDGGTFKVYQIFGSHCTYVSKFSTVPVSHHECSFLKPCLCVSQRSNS
MPTP inh: inhibitors of mitochondrial permeability transition pore; isolated mouse mitochondria, Ca2+ swelling absorbance, 30 min; inhibition, % at 10 µM; hit rate 1.4% among 360,000; AID 602449;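 active = inhibition of 50% or more, scaled per plate between neutral and stimulator controls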;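 also: 0% = DMSO wells given calcium and 100% = 1 mM EGTA wells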
TbMetRS inhib: Trypanosoma brucei MetRS inhibition. inhibition, % at 11.9 µM. AID 624268. hit rate 0.4% among 360,000. purified T. brucei MetRS, ATP depletion, Kinase-Glo luminescence;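 active = inhibition above a per-plate cutoff of the control wells' mean inhibition plus 3 SD, cut at about 5.5% in these data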;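 also: 0% = DMSO wells median and 100% = median of wells with control inhibitor compound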
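Assay system: T. brucei methionyl-tRNA synthetase, purified | Medium: HEPES buffer with MgCl2, KCl, DTT, spermine, BSA, pyrophosphatase | Compound: 11.9 µM single point | Incubation: 15 min enzyme-compound preincubation, 2 h reaction, 10 min detection, 25 °C | Measured by: Kinase-Glo luciferase luminescence reporting remaining unconsumed ATP | Measure: % inhibition normalized to control-well medians | Replication: Singlicate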
WT yeast gro inh: growth inhibition of WT yeast, mitochondrial fusion screen. mitochondrial fusion phenotypic screen, WT strain. inhibition, % at 10 µM. hit rate 2.1% among 190,000. AID 1362; in the data active = inhibition above about 58%; tested in S. cerevisiae
NR3A LBD binder: modulators (binders) of human NR3A ligand-binding domain | NR3A LBD differential scanning fluorimetry, Tm shift; 0% = protein alone, 100% = glycine-bound protein | Tm shift relative to glycine control, % at 25 µM | hit rate 2.5% among 340,000;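 active = melting temperature shift of at least 10% of the positive control shift, at one fixed dose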
CHOP inhibitor: blocks CHOP induction under ER stress. hit rate 3.8% among 220,000. CHO-K1 CHOP-promoter luciferase, tunicamycin-induced, 15-18 h. AID 2732. inhibition, % at 10 µM;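 active = compounds that reduced the stress-induced luciferase reporter signal by more than about 70% of percent inhibition, limit read from the data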;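 also: 0% = tunicamycin plus vehicle and 100% = wells without tunicamycin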
Rh123 counter: membrane potential counter-screen of mitochondrial pore inhibitors. shares compounds with MPTP inh. isolated mitochondria, Rhodamine 123 fluorescence. inhibition, % at 10 µM. hit rate 78% among 5,000; in the data active = inhibition above about 22%;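 also: 0% = DMSO vehicle and 100% = positive control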
MPTP abs DR: MPTP inhibition, dose response swelling confirmation; shares compounds with MPTP inh; isolated mitochondria swelling, absorbance; IC50, µM; hit rate 58% among 780; AID 651561; in the data active = IC50 below about 20 µM
MPTP counter DR: active in counter-screen for permeability transition pore inhibitors | AID 651564 | isolated mitochondria counterscreen, fluorescence read-out | IC50, µM | hit rate 49% among 780 | shares compounds with MPTP inh; in the data active = IC50 below about 80 µM
The depositor's hits bear a star; . = not tested or not shown; ! = a repeat was not active.

SMILES	EBV gp42 inh	MPTP inh	TbMetRS inhib	WT yeast gro inh	NR3A LBD binder	CHOP inhibitor	Rh123 counter	others
O=C(Nc1cccc(Cl)c1)N(CCN1CCOCC1)Cc1cccc(Cl)c1	-3	85*	0	26	6	22	91*
N#C/C(=N\Nc1ccc(Cl)cc1)C(N)=S	0	70*	0	.	-1	24	92*
CC(C)CCn1c(COc2ccccc2)nn(CCC#N)c1=S	.	0	-1	.	-1	.	.
CN(C)S(=O)(=O)c1ccc(-c2csc(N/N=C/c3ccc(O)cc3)n2)cc1	-22	58*	0	.	23*	18	43*
Cn1c2c(c(=O)n(C)c1=O)C(C(F)(F)F)(C(F)(F)F)N=C(CCC1CCCCC1)N2	0	94*	1	35	-7	60	79*
CC(=O)OCC(=O)Nc1ccc(Br)c(C)c1	-6	0	-2	10	0	3	.
Clc1ccccc1OCCn1nnc2ccccc21	.	6	0	.	1	.	.
Cc1csc(NC(=O)Nc2cccc(Cl)c2)n1	0	92*	0	29	28*	39	75*
CCOC(=O)CSc1nc2c(sc(=S)n2-c2ccccc2OC)c(=O)n1-c1ccccc1OC	.	0	-1	.	-2	.	.
CCN(CC)S(=O)(=O)c1cc([N+](=O)[O-])ccc1NNC(=O)Nc1ccccc1OC	7	3	0	3	0	41	.
COc1cccc(NC(=O)CSc2nnc(Cn3nnc4ccccc43)n2C)c1	-15	2	-1	-15	0	-10	.
CCCCCN=C(N)N/N=C/c1c[nH]c2ccc(OC)cc12	.	85*	0	.	-2	.	23*
CCN(CC)S(=O)(=O)c1cc([N+](=O)[O-])ccc1NNC(=O)Nc1ccc(F)cc1	13	86*	-1	17	4	36	92*
ClC(Cl)c1nnc(-c2ccccc2)c(-c2c[nH]c3ccccc23)n1	-4	52*	4	7	-4	80*	47*
CC(=O)c1c(C)[nH]c(C(=O)OCC(=O)Nc2cccc(S(=O)(=O)N3CCCC3)c2)c1C	-28	62*	0	-7	-24	39	61*
O=C(NCc1ccccc1Cl)c1ccc2sc([C@H]3C[C@H](O)[C@@H](CO)O3)nc2c1	.	-2	0	.	.	.	.
Cc1ccc(C2CC2C(=O)NNC(=S)Nc2cccc(C)c2)cc1 (stereo not drawn)	0	9	0	-5	-9	14	.
CC1(O)CC(c2ccc(Cl)cc2)=NN1C(=O)c1ccc(Cl)cc1 (stereo not drawn)	.	68*	-2	.	-4	.	88*
Cc1ccc(NC(=O)CSc2nn(-c3ccc(Cl)cc3)c(=S)s2)cc1S(=O)(=O)N(C)C	-18	86*	0	-3	4	46	81*
CCn1c(SCC(=O)Nc2cc(C)on2)nc2c1c(=O)n(C)c(=O)n2C	-22	-1	0	-6	0	10	.
O=c1[nH]c2ccccc2nc1-c1nnnn1C1CCCC1	.	-1	0	.	.	.	.
Oc1ccc(Oc2ccc(Oc3ccc(O)cc3)cc2)cc1	.	62*	0	.	-10	.	80*
CCCCNc1c(-c2ccc(OC)c(SC3CCCCC3)c2)nc2ccc(C)cn12	.	76*!	0	.	-15	.	98*
O=C(CCc1ccccc1)N/N=C\c1cc2c(cc1Br)OCO2	.	-1	0	.	-1	.	.
COc1cc(/C=C2\C(=N)N3N=C(S(C)(=O)=O)SC3=NC2=O)ccc1OC(=O)c1cccs1	.	0	0	.	2	.	.
Cc1[nH]n(-c2ccc(F)cc2)c(=O)c1/C=N/c1sc2c(c1C#N)CCCC2	-32	106*	-1	18	-2	90*	25*
